From PubChem
In the library only some 2.3% were active in any assay of this set; here they are far more common.
Arr AP2 block – human beta-arrestin and AP2 interaction inhibition | FITC-arrestin peptide / GST-AP2 beads, flow cytometry; AP2 beta2 appendage carries R879A mutation | inhibition, % at 10 µM | 0.31% of 340,000 active | AID 504490;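 active = inhibition above a set limit, near 3 SD of compounds lacking own fluorescence, cut at about 54% in these data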;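 note: plate controls were DMSO wells for no effect and 5 µM unlabelled arrestin peptide for full effect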
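System: GST-AP2 R879A bound to glutathione beads, E. coli-expressed. Also added: 50 nM FITC-arrestin peptide. Schedule: compound with beads 12 min RT, then probe 1 h RT. Signal: bead flow cytometry, FITC channel. Read-out basis: percent response.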
MEKK2 WT-MEK5 – raises or lowers MEK5 binding to wildtype human MEKK2 PB1 domain; 1.1% of 290,000 active; bead flow cytometry, Alexa488-MEK5 binding to MEKK2 WT; actives lie on both sides; Q9Y2U5; AID 1531; binding response (% of control), % at 10 µM; in the data active = binding response below about 67% or above about 130%
MEKK3 PB1 HTS – MEKK3-MEK5 PB1 interaction, increase or decrease; binding response (% of control), % at 10 µM; 1.4% of 290,000 active; AID 1529; bead-based flow cytometry, Alexa488-MEK5 binding to MEKK3; actives lie on both sides; 0 = blocked by unlabeled MEK5, 100 = vehicle; Q99759;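 active = binding response more than 3 SD above or below the average of its plate-row segment, actives on both sides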;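 note: Alexa488 bead fluorescence after subtracting the streptavidin-only scavenger bead signal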
MEKK2 mut-MEK5 – signal of MEK5 binding to mutant human MEKK2 PB1 domain. bead flow cytometry, Alexa488-MEK5 binding to MEKK2 mutant. 0.35% of 290,000 active. percent response, % at 10 µM; in the data active = percent response above about 24%, passing the limit was not always enough
Arr AP2 CP1 – blocks beta-arrestin peptide binding to human AP2 | AID 504908 | inhibition, % at 10 µM | shares compounds with Arr AP2 block | 2% of 1,300 active | GST-AP2 beads, FITC arrestin peptide binding, flow cytometry; GST-fused beta2-adaptin appendage, R879A mutant;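 active = inhibition above a set limit, roughly 3 SD of non-fluorescent compound noise, cut at about 38% in these data; inactive = inhibition at or below that limit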;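 note: loss of bead fluorescence from 50 nM FITC arrestin peptide bound to appendage; 0% = negative control wells and 100% = excess unlabelled arrestin peptide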
Target sequence (P63010 whole entry, looked up, the tested form may be a part, one chain of several): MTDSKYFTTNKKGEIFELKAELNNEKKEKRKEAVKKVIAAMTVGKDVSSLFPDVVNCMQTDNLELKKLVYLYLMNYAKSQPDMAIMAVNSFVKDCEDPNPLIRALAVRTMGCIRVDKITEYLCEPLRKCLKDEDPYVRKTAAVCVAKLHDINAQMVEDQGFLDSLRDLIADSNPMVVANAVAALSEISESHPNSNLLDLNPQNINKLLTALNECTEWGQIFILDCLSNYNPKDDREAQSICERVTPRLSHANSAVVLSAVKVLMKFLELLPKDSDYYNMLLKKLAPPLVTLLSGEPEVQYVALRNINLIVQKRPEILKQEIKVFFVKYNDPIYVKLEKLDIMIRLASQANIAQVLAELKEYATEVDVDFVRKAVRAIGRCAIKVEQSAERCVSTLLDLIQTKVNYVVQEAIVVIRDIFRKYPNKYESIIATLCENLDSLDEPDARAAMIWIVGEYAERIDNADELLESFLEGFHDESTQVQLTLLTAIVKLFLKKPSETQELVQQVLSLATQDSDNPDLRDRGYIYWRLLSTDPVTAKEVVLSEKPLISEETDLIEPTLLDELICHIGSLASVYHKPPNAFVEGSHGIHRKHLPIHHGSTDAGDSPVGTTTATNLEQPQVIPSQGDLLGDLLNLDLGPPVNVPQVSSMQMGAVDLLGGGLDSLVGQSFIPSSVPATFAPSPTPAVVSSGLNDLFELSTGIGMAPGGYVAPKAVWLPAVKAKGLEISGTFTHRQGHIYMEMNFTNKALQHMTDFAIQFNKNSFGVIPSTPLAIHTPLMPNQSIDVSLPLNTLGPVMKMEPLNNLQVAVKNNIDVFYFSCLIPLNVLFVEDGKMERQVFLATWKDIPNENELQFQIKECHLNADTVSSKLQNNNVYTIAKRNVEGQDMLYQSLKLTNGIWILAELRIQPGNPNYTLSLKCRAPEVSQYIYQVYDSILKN
GST GSH counter – disrupts GST binding to glutathione beads, arrestin-AP2 artifact; shares compounds with Arr AP2 block; GST-fluorescein binding to GSH beads, fluorescence, counter-screen; inhibition, % at 10 µM; 2% of 1,300 active; AID 588338;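 active = inhibition above 50%, about 3 SD of the inhibition seen with non-fluorescent compounds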;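 note: fluorescein maleimide labelled GST captured on 4 micron glutathione beads; higher means more loss of bead fluorescence from quenching or blocked binding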
* marks the source's active call; other numbers are inactive results; . = not tested or not shown.

SMILES	Arr AP2 block	MEKK2 WT-MEK5	MEKK3 PB1 HTS	MEKK2 mut-MEK5	Arr AP2 CP1	GST GSH counter
COc1ccc(OC)c2c1C(=O)C(Cl)=C(Cl)C2=O	87*	74	78	-4	72*	28
NS(=O)(=O)c1cccc(NC(=O)CSc2n[nH]c(-c3ccccc3Br)n2)c1	30	.	.	.	.	.
CC(=O)N1CCc2cc(S(=O)(=O)NCCC(=O)N3CCc4ccccc4C3)ccc21	-4	102	100	2	.	.
Cc1cc(Oc2cccc3c2S(=O)(=O)N(C2CCCC2)CC(COCc2ccccc2)O3)cc(C)c1C (configuration not stated)	57*	.	.	.	0	-8
CCCOCC(O)CC(Cc1ccccc1)C(=O)NN (configuration not stated)	1	95	90	-18	.	.
COc1ccc(CCN(Cc2cc3cccc(C)c3[nH]c2=O)C(=O)NC2CCCCC2)cc1OC	9	102	104	-1	-2	-5
Cc1sc2nc(CN3CCOCC3)nc(Cl)c2c1C	-1	101	102	1	.	.
CCNc1nc(NCC)n2c(SCC(=O)Nc3cccc(Cl)c3)nnc2n1	59*	.	.	.	-8	2
O=C(NC12CC3CC(CC(C3)C1)C2)c1ccc(N2CCNCC2)c([N+](=O)[O-])c1	-13	102	89	-2	.	.
O=C(CCCn1c(=O)[nH]c2ccccc2c1=O)Nc1ccc(F)cc1	57*	101	100	0	-9	-10
Cc1cnc(NC(=O)Nc2ccccc2)c(C)n1	-3	103	106	11	-14	-2
COc1ccc(C2CC(c3cccs3)=NN2S(=O)(=O)c2ccc(C)cc2)cc1 (configuration not stated)	3	126	118	11	.	.
O=S(=O)(c1ccc(NC(=S)NN=Cc2ccccc2O)cc1)N1CCCCC1	50	.	.	.	.	.
O=C(Nc1ccc(OC(F)F)cc1)c1cc(S(=O)(=O)N2CCOCC2)ccc1F	4	110	109	9	.	.
CCOC(=O)C1=C(COC(=O)CCOc2ccc(C)cc2)NC(=O)NC1C (configuration not stated)	12	.	.	.	-5	-11
COc1ccc(S(=O)(=O)N2CCOCC2)cc1NC(=O)c1ccc(=O)[nH]c1	-3	.	.	.	-8	-1
Cn1c(SCC(=O)NC2CCCC2)nnc1-c1ccccn1	60*	102	99	1	-14	-9
Cc1cc(C(=O)OCC(=O)N2CCC(C)CC2)c2ccccc2n1	-2	.	.	.	.	.
CCC(C(=O)NCc1ccco1)N(Cc1cccs1)C(=O)CNS(=O)(=O)c1ccccc1 (configuration not stated)	55*	98	104	-2	-2	0
CCOCCCNS(=O)(=O)c1ccc(NC(=O)c2ccc(OC)c([N+](=O)[O-])c2)cc1	56*	101	97	3	10	7
COc1cc(C(=O)Nn2cnnc2)ccc1OC(F)F	54*	103	100	5	-8	-3
Cc1ccc(NC(=O)Nc2cnccn2)cc1C	9	95	102	9	3	-2
N#Cc1ccccc1CSCCNC(=O)Cc1c(F)cccc1Cl	21	97	100	-7	.	.
Cn1nnc(NC(=S)NC(=O)c2cccc3c(Cl)cccc23)n1	56*	101	99	1	0	-8
CCOc1ccccc1NC(=O)CSc1nc(N)c(C#N)cc1C#N	0	98	99	3	.	.
SMILES	Arr AP2 block	MEKK2 WT-MEK5	MEKK3 PB1 HTS	MEKK2 mut-MEK5	Arr AP2 CP1	GST GSH counter
CC(=O)c1cccc(NC(=O)C(C)OC(=O)CCc2nc3ccccc3c(=O)[nH]2)c1 (configuration not stated)	4	.	.	.	.	.
O=C1CCCN2N=C(SCC(=O)N3CCCCC3)SC2=N1	42	107	109	-1	.	.
O=CNc1ccc2c(c1)Cc1cccc(NC=O)c1-2	1	.	.	.	.	.
CC(C)Cn1c(N)c(C(=O)COC(=O)c2ccc(O)cc2O)c(=O)n(C)c1=O	-6	.	.	.	5	-6
O=C(C(=O)N1CCCCC1)c1cn(CC(=O)N2CCCCCC2)c2ccccc12	-7	77	93	-9	.	.
Cc1cc(C)c(NC(=O)CS)c(Cl)c1	26	89	91	-5	.	.
CC(C)CCNC(=O)C(=O)NCCC1=CCCCC1	12	109	105	2	.	.
Cc1ccc(/C=C2\C(=N)N3N=C(CC(=O)N4CCOCC4)SC3=NC2=O)o1	-15	104	101	4	.	.
Cc1ccc(S(=O)(=O)N(C)/N=C2/C(=O)N(CC(=O)O)c3ccccc32)cc1	43	105	100	2	.	.
Cc1cc(C)cc(NC(=O)Nc2cnccn2)c1	8	104	103	4	-7	0
CCOC(=O)C1=C(COC(=O)Cc2ccc(OC)c(OC)c2)NC(=O)NC1C (configuration not stated)	38	.	.	.	-7	3
Cc1ccc(NC(=O)Nc2cnccn2)cc1	45	101	103	-1	-8	10
Cc1ccc(NC(=O)C(=O)NCC2OCCc3ccccc32)cc1 (configuration not stated)	-2	94	106	-8	.	.
COc1ccc(Cl)cc1NC(=O)NCCN1CCNC1=O	60*	102	102	7	8	-2
Cc1cccc(NS(=O)(=O)c2cccc(C(=O)NCC3(N4CCOCC4)CCCCC3)c2)c1	-3	.	.	.	0	-2
Cc1cccc(NC(=O)CN2CCN(C(=O)c3ccc(-c4nc5ccccc5s4)o3)CC2)c1C	59*	.	.	.	-3	11
Cc1cc(NC(=O)c2ccccc2O)nc(C)n1	13	105	104	2	.	.
Cc1[nH]nc(N2CCCCC2)c1[N+](=O)[O-]	16	91	99	-3	.	.
Cc1cc(C)cc(N(CC(=O)NC(C)(C)C)C(=O)CNC(=O)c2cccs2)c1	5	89	100	-6	.	.
O=C(/C=C/c1ccc(Cl)cc1)NC(=S)Nc1ccc(CN2CCOCC2)cc1	105*	91	84	-6	8	-5
CCn1c(=O)n(CC(=O)Nc2cccc(OC)c2)c(=O)c2ccccc21	0	104	105	15	-2	-6
CCOC(=O)C1=C(COC(=O)CCc2ccc(F)cc2)NC(=O)NC1C (configuration not stated)	1	.	.	.	3	-2
CSc1ccc(CN(C)Cc2nc3ccccc3c(=O)[nH]2)cc1	40	101	100	2	.	.
CCOC(=O)/C(=N\Nc1ccccc1)P(=O)(c1ccccc1)c1ccccc1	9	94	103	9	.	.
